From ChEMBL document CHEMBL2346643, “Semisynthetic studies identify mitochondria poisons from botanical dietary supplements--geranyloxycoumarins from Aegle marmelos” (Bioorg Med Chem, 2013)
Active and inactive are the calls of the source. No cut-off for these calls is given here.

How the values were obtained:
MDA-MB-231 [1] = experiment: Antiproliferative activity against human MDA-MB-231 cells at 1 to 10 uM after 48 hrs by SRB assay; assay type: functional, cell-based
In short: (§1)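 T47D or MDA-MB-231 breast tumor cells were exposed to 1, 3, 10 and 30 μM for 48 h or 144 h (6 d). For the 6 d exposure, medium was replaced after 3 days with fresh medium containing compound. Stocks were 4 mM in 2-propanol, with final solvent below 0.75%. Viability was measured by sulforhodamine B and expressed as % inhibition of the untreated control: [1−(OD treated/OD control)]×100.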

[2] = molecular target: Mitochondrial complex I (NADH dehydrogenase); experiment: Inhibition of mitochondrial ETC complex 1 in human T47D cells assessed as inhibition of 1% O2-induced HIF1 activation incubated for 30 mins prior to 1% O2-challenge measured after 16 hrs by luciferase reporter assay; assay type: cell-based
In short: (§2)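 pHRE-luc reporter transfected T47D cells were exposed for 16 h to hypoxia (1% O2) or to chemical hypoxia (10 μM 1,10-phenanthroline) in the presence of compound. The highest concentration tested was 30 μM. Luciferase signal was expressed as % inhibition of the induced control. IC50 and 95% CI came from one representative concentration-response experiment run in triplicate. Cycloheximide at 10 μM served as control.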

T47D [3] = experiment: Inhibition of mitochondrial ETC complex 1 in human T47D cells assessed as inhibition of oxygen consumption at 30 uM after 5 to 10 mins by Clarke-type electrode analysis; assay type: cell-based
In short: (§3)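 For acute exposure, intact T47D cells received compound at 3, 10 or 30 μM for 5–10 min. Oxygen consumption was then measured with a Clarke-type electrode, with rotenone at 1–100 nM as control. Results are % inhibition of the untreated rate, averaged over two independent experiments with deviation from the average.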

T47D [4] = experiment: Inhibition of mitochondrial ETC complex 1 in human T47D cells assessed as inhibition of oxygen consumption after 5 to 10 mins by Clarke-type electrode analysis; assay type: cell-based; in short: as §3
T47D [5] = experiment: Antiproliferative activity against human T47D cells at 1 to 10 uM after 48 hrs by SRB assay; assay type: functional, cell-based; in short: as §1
[6] = molecular target: Mitochondrial complex I (NADH dehydrogenase); experiment: Inhibition of mitochondrial ETC complex 1 in human T47D cells assessed as inhibition of 1,10-phenanthroline-induced HIF1 activation incubated for 30 mins prior to 1,10-phenanthroline-challenge measured after 16 hrs by luciferase reporter assay; assay type: cell-based; in short: as §2
T47D [7] = experiment: Inhibition of mitochondrial ETC complex 2 in human digitonin-permeabalized T47D cells assessed as inhibition of succinate-initiated respiration at 10 uM after 2 hrs by Clarke-type electrode analysis; assay type: cell-based
In short: (§4)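 T47D cells were pretreated for 2 h with 10 μM compound (rotenone control 0.01 μM), then detached, washed and permeabilized with digitonin. Substrates and inhibitors were added in sequence while O2 uptake was followed by Clarke electrode. Respiration was started with malate/pyruvate (complex I) or succinate (complex II). Antimycin A then blocked complex III, and TMPD/ascorbate re-initiated respiration via complex IV. Rates were normalized to the untreated control.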

T47D [8] = experiment: Inhibition of mitochondrial ETC complex 1 in human digitonin-permeabalized T47D cells assessed as inhibition of malate/pyruvate-initiated respiration at 10 uM after 2 hrs by Clarke-type electrode analysis; assay type: cell-based; in short: as §4
T47D [9] = experiment: Inhibition of mitochondrial ETC complex 1 in human T47D cells assessed as inhibition of oxygen consumption at 10 uM after 2 hrs by Clarke-type electrode analysis; assay type: cell-based
In short: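 T47D cells were pretreated with 10 μM compound, or 0.01 μM rotenone, for 2 h. Cells were then detached and washed, and the oxygen consumption rate was measured with a Clarke-type electrode. Results are % inhibition relative to untreated controls.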

T47D [10] = experiment: Inhibition of mitochondrial ETC complex 1 in human T47D cells assessed as inhibition of oxygen consumption at 10 uM after 10 mins by Clarke-type electrode analysis; assay type: cell-based; in short: as §3
T47D [11] = experiment: Inhibition of mitochondrial ETC complex 4 in human digitonin-permeabalized T47D cells assessed as inhibition of ascorbate/TMPD-initiated respiration at 10 uM after 2 hrs by Clarke-type electrode analysis in presence of antimycin A; assay type: cell-based; in short: as §4
T47D [12] = experiment: Inhibition of mitochondrial ETC complex 1 in human digitonin-permeabalized T47D cells assessed as inhibition of malate/pyruvate-initiated respiration at 30 uM after 2 hrs by Clarke-type electrode analysis; assay type: cell-based
T47D [13] = experiment: Inhibition of mitochondrial ETC complex 4 in human digitonin-permeabalized T47D cells assessed as inhibition of ascorbate/TMPD-initiated respiration at 30 uM after 2 hrs by Clarke-type electrode analysis in presence of antimycin A; assay type: cell-based
T47D [14] = experiment: Inhibition of mitochondrial ETC complex 2 in human digitonin-permeabalized T47D cells assessed as inhibition of succinate-initiated respiration at 30 uM after 2 hrs by Clarke-type electrode analysis; assay type: cell-based
T47D [15] = experiment: Inhibition of mitochondrial ETC complex 1 in human digitonin-permeabalized T47D cells assessed as inhibition of malate/pyruvate-initiated respiration at 30 uM after 2 hrs by Clarke-type electrode analysis in presence of succinate; assay type: cell-based
T47D [16] = experiment: Inhibition of mitochondrial ETC complex 1 in human T47D cells assessed as inhibition of oxygen consumption at 0.01 uM after 10 mins by Clarke-type electrode analysis; assay type: cell-based
In short: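 Intact T47D cells; O2 consumption read on a Clark-type electrode after acute (5–10 min) compound exposure. Value is % inhibition of O2 consumption rate versus untreated control. Rotenone reference tested at 1, 10 and 100 nM. Mean of two independent experiments.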

T47D [17] = experiment: Inhibition of mitochondrial ETC complex 1 in human digitonin-permeabalized T47D cells assessed as inhibition of malate/pyruvate-initiated respiration at 0.01 uM after 2 hrs by Clarke-type electrode analysis; assay type: cell-based
In short: (§5)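 After 2 h pretreatment (rotenone 0.01 μM; test agents 10 μM), cells were detached and permeabilised with digitonin. Additions made in sequence: malate/pyruvate (complex I) or succinate (complex II), antimycin A to block complex III, then TMPD/ascorbate (complex IV) to restart respiration. Clark-electrode O2 consumption slopes were normalised to untreated control.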

T47D [18] = experiment: Inhibition of mitochondrial ETC complex 1 in human T47D cells assessed as inhibition of oxygen consumption at 0.01 uM after 2 hrs by Clarke-type electrode analysis; assay type: cell-based
In short: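 T47D cells treated 2 h in culture dishes with compound (10 μM; rotenone 0.01 μM), then detached and washed. O2 consumption measured with a Clark-type electrode. Value is % inhibition versus untreated control.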

T47D [19] = experiment: Inhibition of mitochondrial ETC complex 4 in human digitonin-permeabalized T47D cells assessed as inhibition of ascorbate/TMPD-initiated respiration at 0.01 uM after 2 hrs by Clarke-type electrode analysis in presence of antimycin A; assay type: cell-based; in short: as §5
T47D [20] = experiment: Inhibition of mitochondrial ETC complex 2 in human digitonin-permeabalized T47D cells assessed as inhibition of succinate-initiated respiration at 0.01 uM after 2 hrs by Clarke-type electrode analysis; assay type: cell-based; in short: as §5
T47D [21] = experiment: Antiproliferative activity against human T47D cells at 10 uM after 48 hrs by SRB assay; assay type: functional, cell-based
In short: (§6)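 Cells exposed 48 h to compounds at 1, 3, 10 and 30 μM (pure compounds from 4 mM 2-propanol stocks, final solvent <0.75%). Viability read by sulforhodamine B staining. Value is % inhibition versus untreated control, [1-(OD treated/OD control)]×100. Cycloheximide 10 μM and rotenone 1 and 10 nM served as controls.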

MDA-MB-231 [22] = experiment: Antiproliferative activity against human MDA-MB-231 cells at 10 uM after 48 hrs by SRB assay; assay type: functional, cell-based; in short: as §6

Structure (SMILES) | Activity (MDA-MB-231 [1]) | IC50 [2] [µM] | inhibition (T47D [3]) | inhibition (T47D [4]) | Activity (T47D [5]) | IC50 [6] [µM] | further results
COC(C)(C)[C@H](O)CC/C(C)=C/COc1ccc2ccc(=O)oc2c1 | Active | 19.3 | 30% | Dose-dependent effect | Active | > 30 | –
C=C(C)[C@H](O)CC/C(C)=C/COc1ccc2ccc(=O)oc2c1 | Active | 10.4 | 30% | Dose-dependent effect | Active | 21.8 | inhibition (T47D [7]): 16%; inhibition (T47D [8]): 16%; inhibition (T47D [9]): 31%; inhibition (T47D [10]): 27%; inhibition (T47D [11]): inactive
C/C(=C\COc1ccc2ccc(=O)oc2c1)CC[C@@H](O)C(C)(C)Cl | Active | 16.7 | 30% | Dose-dependent effect | Active | 11.1 | inhibition (T47D [12]): Active; inhibition (T47D [13]): inactive; inhibition (T47D [14]): inactive; inhibition (T47D [15]): inactive
COc1cc2ccc(=O)oc2cc1OC/C=C(\C)CCC=C(C)C | Active | 17.5 | 30% | Dose-dependent effect | Active | 24.2 | –
C=C(C)[C@H]1Cc2c(ccc3c2O[C@@H]2COc4cc(OC)c(OC)cc4[C@@H]2C3=O)O1 | – | – | – | – | – | – | inhibition (T47D [16]): 21%; inhibition (T47D [17]): 75%; inhibition (T47D [18]): 68%; inhibition (T47D [19]): inactive; inhibition (T47D [20]): 18%
C[C@@H]1C[C@@H]([C@H](O)CC2CC(=O)NC(=O)C2)C(=O)[C@@H](C)C1 | – | – | – | – | – | – | Activity (T47D [21]): Active; Activity (MDA-MB-231 [22]): Active
COc1cc(C[C@H]2CO[C@H](c3ccc(O)c(OC)c3)[C@H]2COC(=O)CC(C)C)ccc1O [(+)-9'-ISOVALEROXYLARICIRESINOL] | – | 9.1 | inactive | – | – | 4.9 | –
